“And” between values parts separate entries of the source, which are not always exact repeats. Identical values can stand only once.
System: HEK-293T
Assay: Multiplex assay against HEK293T
Type: toxicity, cell-based
Settings: human, number of replicates 2
Summary of the method: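 At seeding, live cells were stained with Hoechst33342, BioTracker Green Microtubule Cytoskeleton Dye, MitoTracker Red and Annexin V Alexa Fluor 680. After compound addition they were imaged on a CQ1 microscope at 37°C and 5% CO2, and CellPathfinder machine-learning gating sorted them into Hoechst high-intensity objects or normal cells, with normal cells further split into healthy, pyknosed or fragmented nuclei and pyknosed cells into mitotic or apoptotic. Tubulin, mitochondrial-mass and membrane-permeability phenotypes are given as per cents of cells with healthy nuclei.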

[1] = 12 h, 1 µM, compound concentration 1 uM
[2] = 12 h, 10 µM, compound concentration 10 uM
[3] = 24 h, 1 µM, compound concentration 1 uM
[4] = 24 h, 10 µM, compound concentration 10 uM
[5] = 48 h, 1 µM, compound concentration 1 uM
[6] = 48 h, 10 µM, compound concentration 10 uM

## NC(=O)c1ccc(-c2nc(-c3ccc4c(c3)OCCO4)c(-c3ccccn3)[nH]2)cc1
[1]
  Population Apoptotic (%): 57% and 48%
  Population Fragmented Nuclei (%): 3%
  Population Healthy Nuclei (%): 83% and 85%
  Population Hoechst High Intensity Objects (%): 6% and 8%
  Population Membrane Permeable-Phenotype (%): 0% and 2%
  Population Mitochondria Different-Phenotype (%): 16% and 11%
  Population Mitotic Cells (%): 42% and 52%
  Population Normal (%): 93% and 91%
  Population Pyknosed Nuclei (%): 13% and 10%
  Population Tubulin-Different-Phenotype (%): 54% and 46%
  Total Cell Count: 656 and 747
[2]
  Population Apoptotic (%): 46% and 38%
  Population Fragmented Nuclei (%): 3%
  Population Healthy Nuclei (%): 87% and 88%
  Population Hoechst High Intensity Objects (%): 7% and 4%
  Population Membrane Permeable-Phenotype (%): 3% and 5%
  Population Mitochondria Different-Phenotype (%): 15% and 16%
  Population Mitotic Cells (%): 53% and 61%
  Population Normal (%): 92% and 95%
  Population Pyknosed Nuclei (%): 9% and 8%
  Population Tubulin-Different-Phenotype (%): 61% and 55%
  Total Cell Count: 620 and 572
[3]
  Population Apoptotic (%): 44% and 61%
  Population Fragmented Nuclei (%): 7% and 3%
  Population Healthy Nuclei (%): 85% and 87%
  Population Hoechst High Intensity Objects (%): 9% and 7%
  Population Membrane Permeable-Phenotype (%): 2% and 1%
  Population Mitochondria Different-Phenotype (%): 4% and 6%
  Population Mitotic Cells (%): 55% and 38%
  Population Normal (%): 90% and 92%
  Population Pyknosed Nuclei (%): 7% and 8%
  Population Tubulin-Different-Phenotype (%): 23% and 29%
  Total Cell Count: 1205 and 941
[4]
  Population Apoptotic (%): 48% and 44%
  Population Fragmented Nuclei (%): 4% and 3%
  Population Healthy Nuclei (%): 89% and 90%
  Population Hoechst High Intensity Objects (%): 7% and 8%
  Population Membrane Permeable-Phenotype (%): 4% and 3%
  Population Mitochondria Different-Phenotype (%): 9% and 5%
  Population Mitotic Cells (%): 51% and 55%
  Population Normal (%): 92% and 91%
  Population Pyknosed Nuclei (%): 6% and 5%
  Population Tubulin-Different-Phenotype (%): 39% and 37%
  Total Cell Count: 908 and 852
[5]
  Population Apoptotic (%): 14% and 25%
  Population Fragmented Nuclei (%): 16% and 11%
  Population Healthy Nuclei (%): 80% and 85%
  Population Hoechst High Intensity Objects (%): 10%
  Population Membrane Permeable-Phenotype (%): 5% and 1%
  Population Mitochondria Different-Phenotype (%): 0%
  Population Mitotic Cells (%): 85% and 74%
  Population Normal (%): 89%
  Population Pyknosed Nuclei (%): 2%
  Population Tubulin-Different-Phenotype (%): 11% and 15%
  Total Cell Count: 3179 and 2277
[6]
  Population Apoptotic (%): 6% and 9%
  Population Fragmented Nuclei (%): 10% and 9%
  Population Healthy Nuclei (%): 86% and 87%
  Population Hoechst High Intensity Objects (%): 7% and 8%
  Population Membrane Permeable-Phenotype (%): 5%
  Population Mitochondria Different-Phenotype (%): 1%
  Population Mitotic Cells (%): 93% and 90%
  Population Normal (%): 92% and 91%
  Population Pyknosed Nuclei (%): 3%
  Population Tubulin-Different-Phenotype (%): 21% and 23%
  Total Cell Count: 2159 and 1774

## CC(C)(C)c1cnc(CSc2cnc(NC(=O)C3CCNCC3)s2)o1 [BMS-387032]
[1]
  Population Apoptotic (%): 64% and 60%
  Population Fragmented Nuclei (%): 3%
  Population Healthy Nuclei (%): 69% and 77%
  Population Hoechst High Intensity Objects (%): 17% and 10%
  Population Membrane Permeable-Phenotype (%): 6% and 0%
  Population Mitochondria Different-Phenotype (%): 54%
  Population Mitotic Cells (%): 35% and 40%
  Population Normal (%): 82% and 89%
  Population Pyknosed Nuclei (%): 26% and 18%
  Population Tubulin-Different-Phenotype (%): 75% and 77%
[2]
  Population Apoptotic (%): 87% and 73%
  Population Fragmented Nuclei (%): 6% and 3%
  Population Healthy Nuclei (%): 77% and 90%
  Population Hoechst High Intensity Objects (%): 18% and 15%
  Population Membrane Permeable-Phenotype (%): 3% and 1%
  Population Mitochondria Different-Phenotype (%): 66% and 67%
  Population Mitotic Cells (%): 12% and 26%
  Population Normal (%): 81% and 84%
  Population Tubulin-Different-Phenotype (%): 84% and 85%
[3]
  Population Apoptotic (%): 73% and 69%
  Population Fragmented Nuclei (%): 6% and 5%
  Population Healthy Nuclei (%): 70% and 72%
  Population Hoechst High Intensity Objects (%): 22% and 14%
  Population Membrane Permeable-Phenotype (%): 3% and 0%
  Population Mitochondria Different-Phenotype (%): 58% and 61%
  Population Mitotic Cells (%): 26% and 30%
  Population Normal (%): 77% and 85%
  Population Pyknosed Nuclei (%): 23% and 21%
  Population Tubulin-Different-Phenotype (%): 69% and 71%
[4]
  Population Apoptotic (%): 87% and 75%
  Population Fragmented Nuclei (%): 9% and 5%
  Population Healthy Nuclei (%): 73% and 85%
  Population Hoechst High Intensity Objects (%): 19% and 17%
  Population Membrane Permeable-Phenotype (%): 0%
  Population Mitochondria Different-Phenotype (%): 80% and 78%
  Population Mitotic Cells (%): 12% and 25%
  Population Normal (%): 80% and 82%
  Population Pyknosed Nuclei (%): 16% and 9%
  Population Tubulin-Different-Phenotype (%): 84% and 89%
[5]
  Population Apoptotic (%): 77% and 81%
  Population Fragmented Nuclei (%): 7% and 4%
  Population Healthy Nuclei (%): 71% and 77%
  Population Hoechst High Intensity Objects (%): 21% and 16%
  Population Membrane Permeable-Phenotype (%): 1% and 0%
  Population Mitochondria Different-Phenotype (%): 62% and 68%
  Population Mitotic Cells (%): 22% and 18%
  Population Normal (%): 78% and 83%
  Population Pyknosed Nuclei (%): 21% and 18%
  Population Tubulin-Different-Phenotype (%): 64% and 65%
[6]
  Population Apoptotic (%): 92% and 93%
  Population Fragmented Nuclei (%): 9% and 5%
  Population Healthy Nuclei (%): 71% and 86%
  Population Hoechst High Intensity Objects (%): 23% and 19%
  Population Membrane Permeable-Phenotype (%): 2%
  Population Mitochondria Different-Phenotype (%): 83% and 86%
  Population Mitotic Cells (%): 7% and 6%
  Population Normal (%): 76% and 80%
  Population Pyknosed Nuclei (%): 18% and 8%
  Population Tubulin-Different-Phenotype (%): 85% and 89%

## CS(=O)(=O)c1ccc(C(=O)Nc2ccc(F)c(COc3ccc(Br)cc3CNCCO)c2)c(Cl)c1.O=CO
[1]
  Population Apoptotic (%): 55% and 59%
  Population Healthy Nuclei (%): 78% and 76%
  Population Mitotic Cells (%): 44% and 40%
  Total Cell Count: 571 and 534
[2]
  Population Apoptotic (%): 71% and 70%
  Population Healthy Nuclei (%): 84% and 78%
  Population Mitotic Cells (%): 28% and 30%
  Total Cell Count: 446 and 461
[3]
  Population Apoptotic (%): 57% and 61%
  Population Healthy Nuclei (%): 79% and 77%
  Population Mitotic Cells (%): 42% and 38%
  Total Cell Count: 845 and 808
[4]
  Population Apoptotic (%): 72% and 81%
  Population Healthy Nuclei (%): 75%
  Population Mitotic Cells (%): 28% and 18%
  Total Cell Count: 456
[5]
  Population Apoptotic (%): 30% and 39%
  Population Healthy Nuclei (%): 79% and 83%
  Population Mitotic Cells (%): 69% and 60%
  Total Cell Count: 2082 and 1679
[6]
  Population Apoptotic (%): 82% and 80%
  Population Healthy Nuclei (%): 75%
  Population Mitotic Cells (%): 17% and 19%
  Total Cell Count: 675 and 612

## Cc1ccc2c(N)c(C(=O)NC3CCc4cc(N5CC6CCC(C5)N6)ccc4C3)sc2n1.O=CO (centres undefined)
[1]
  Population Apoptotic (%): 50% and 60%
  Population Fragmented Nuclei (%): 3% and 5%
  Population Healthy Nuclei (%): 85% and 82%
  Population Hoechst High Intensity Objects (%): 12% and 13%
  Population Membrane Permeable-Phenotype (%): 2% and 1%
  Population Mitochondria Different-Phenotype (%): 57% and 50%
  Population Mitotic Cells (%): 50% and 39%
  Population Normal (%): 87% and 86%
  Population Pyknosed Nuclei (%): 11%
  Population Tubulin-Different-Phenotype (%): 79% and 80%
  Total Cell Count: 342 and 430
[2]
  Population Apoptotic (%): 77% and 90%
  Population Fragmented Nuclei (%): 7% and 15%
  Population Healthy Nuclei (%): 66% and 63%
  Population Hoechst High Intensity Objects (%): 66% and 71%
  Population Membrane Permeable-Phenotype (%): 15% and 21%
  Population Mitochondria Different-Phenotype (%): 60% and 54%
  Population Mitotic Cells (%): 22% and 9%
  Population Normal (%): 33% and 28%
  Population Pyknosed Nuclei (%): 26% and 21%
  Population Tubulin-Different-Phenotype (%): 68% and 63%
  Total Cell Count: 206 and 183
[3]
  Population Apoptotic (%): 58% and 60%
  Population Fragmented Nuclei (%): 5% and 3%
  Population Healthy Nuclei (%): 86% and 89%
  Population Hoechst High Intensity Objects (%): 13% and 16%
  Population Membrane Permeable-Phenotype (%): 1% and 2%
  Population Mitochondria Different-Phenotype (%): 60% and 50%
  Population Mitotic Cells (%): 41% and 40%
  Population Normal (%): 86% and 83%
  Population Pyknosed Nuclei (%): 8% and 6%
  Population Tubulin-Different-Phenotype (%): 72% and 71%
  Total Cell Count: 413 and 427
[4]
  Population Apoptotic (%): 95% and 72%
  Population Fragmented Nuclei (%): 11% and 14%
  Population Healthy Nuclei (%): 59% and 66%
  Population Hoechst High Intensity Objects (%): 67% and 66%
  Population Membrane Permeable-Phenotype (%): 14% and 13%
  Population Mitochondria Different-Phenotype (%): 66% and 63%
  Population Normal (%): 32% and 33%
  Population Pyknosed Nuclei (%): 29% and 19%
  Population Tubulin-Different-Phenotype (%): 61% and 55%
  Total Cell Count: 216 and 168
[5]
  Population Apoptotic (%): 40% and 66%
  Population Fragmented Nuclei (%): 5%
  Population Healthy Nuclei (%): 88% and 87%
  Population Hoechst High Intensity Objects (%): 8% and 10%
  Population Membrane Permeable-Phenotype (%): 1% and 0%
  Population Mitochondria Different-Phenotype (%): 32% and 41%
  Population Mitotic Cells (%): 59% and 33%
  Population Normal (%): 91% and 89%
  Population Pyknosed Nuclei (%): 5% and 7%
  Population Tubulin-Different-Phenotype (%): 61% and 73%
  Total Cell Count: 596 and 593
[6]
  Population Apoptotic (%): 77% and 87%
  Population Fragmented Nuclei (%): 9% and 15%
  Population Healthy Nuclei (%): 57% and 60%
  Population Hoechst High Intensity Objects (%): 67%
  Population Membrane Permeable-Phenotype (%): 14% and 10%
  Population Mitochondria Different-Phenotype (%): 63% and 70%
  Population Mitotic Cells (%): 22% and 12%
  Population Normal (%): 32%
  Population Pyknosed Nuclei (%): 32% and 24%
  Population Tubulin-Different-Phenotype (%): 48% and 57%
  Total Cell Count: 254 and 203
